{"source": "ChEMBL document CHEMBL1921787", "about": "“Synthesis and antihepatotoxic activity of 5-(2,3-dihydro-1,4-benzodioxane-6-yl)-3-substituted-phenyl-4,5-dihydro-1H-pyrazole derivatives” (2011)", "key": {"[1]": {"tested_on": "Rattus norvegicus", "assay": "Antihepatotoxic activity against CCl4-induced liver damage in rat assessed as decrease in serum SGOT level at 10 mg/kg, po by calorimetric assay (reference value: 74.52 +/- 0.695 IU/L)", "assay_type": "functional"}, "[2]": {"tested_on": "Rattus norvegicus", "assay": "Antihepatotoxic activity against CCl4-induced liver damage in rat assessed as decrease in serum SGPT level at 10 mg/kg, po by calorimetric assay (reference value: 85.27 +/- 2.05 IU/L)", "assay_type": "functional"}, "[3]": {"tested_on": "Rattus norvegicus", "assay": "Antihepatotoxic effect against CCl4-induced liver damage in rat assessed as appearance of little dilution at 10 mg/kg, po by microscopic examination-based histopathological analysis", "assay_type": "functional, organism-based", "parameters": "dose 10 mg/kg", "summary_of_the_method": "(§1)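 Livers taken from Wistar rats (n = 5 per group) dosed with CCl4 1.5 ml/kg p.o. plus agents at 10 mg/kg p.o.; silymarin reference and normal controls included. Liver sections examined microscopically and scored descriptively for necrosis, inflammation, sinusoidal dilatation, central vein appearance, cytoplasmic staining, parenchyma and vascular change.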"}, "[4]": {"tested_on": "Rattus norvegicus", "assay": "Antihepatotoxic activity against CCl4-induced liver damage in rat assessed as increase in total protein level at 10 mg/kg, po (reference value: 3.54 +/- 0.67 g/dl)", "assay_type": "functional"}, "[5]": {"tested_on": "Rattus norvegicus", "assay": "Antihepatotoxic effect against CCl4-induced liver damage in rat assessed as appearance of clear central vein at 10 mg/kg, po by microscopic examination-based histopathological analysis", "assay_type": "functional, organism-based", "parameters": "dose 10 mg/kg", "summary_of_the_method": "as §1"}, "[6]": {"tested_on": "Rattus norvegicus", "assay": "Antihepatotoxic activity against CCl4-induced liver damage in rat assessed as decrease in ALP level at 10 mg/kg, po after 1 hr by photoelectric reading analysis (reference value: 66.157 +/- 2.886 KA)", "assay_type": "functional"}, "[7]": {"tested_on": "Rattus norvegicus", "assay": "Antihepatotoxic effect against CCl4-induced liver damage in rat assessed as appearance of sinusoidal dilution in centrizonal area at 10 mg/kg, po by microscopic examination-based histopathological analysis", "assay_type": "functional, organism-based", "parameters": "dose 10 mg/kg", "summary_of_the_method": "as §1"}, "[8]": {"tested_on": "Rattus norvegicus", "assay": "Antihepatotoxic effect against CCl4-induced liver damage in rat assessed as appearance of normal parenchyma at 10 mg/kg, po by microscopic examination-based histopathological analysis", "assay_type": "functional, organism-based", "parameters": "dose 10 mg/kg", "summary_of_the_method": "as §1"}, "[9]": {"tested_on": "Rattus norvegicus", "assay": "Antihepatotoxic effect against CCl4-induced liver damage in rat assessed as appearance of moderate sinusoidal dilution around central vein at 10 mg/kg, po by microscopic examination-based histopathological analysis", "assay_type": "functional, organism-based", "parameters": "dose 10 mg/kg", "summary_of_the_method": "as §1"}, "[10]": {"tested_on": "Rattus norvegicus", "assay": "Antihepatotoxic effect against CCl4-induced liver damage in rat assessed as fine vascular changes in hepatocytes at 10 mg/kg, po by microscopic examination-based histopathological analysis", "assay_type": "functional, organism-based", "parameters": "dose 10 mg/kg", "settings": "Hepatocyte", "summary_of_the_method": "as §1"}, "[11]": {"tested_on": "Rattus norvegicus", "assay": "Antihepatotoxic effect against CCl4-induced liver damage in rat assessed as appearance of uniformly stained cytoplasm at 10 mg/kg, po by microscopic examination-based histopathological analysis", "assay_type": "functional, organism-based", "parameters": "dose 10 mg/kg", "summary_of_the_method": "as §1"}, "[12]": {"tested_on": "Rattus norvegicus", "assay": "Antihepatotoxic effect against CCl4-induced liver damage in rat assessed as appearance of mild dilution of sinusoidal spaces at 10 mg/kg, po by microscopic examination-based histopathological analysis", "assay_type": "functional, organism-based", "parameters": "dose 10 mg/kg", "settings": "Sinusoidal space", "summary_of_the_method": "as §1"}, "[13]": {"tested_on": "Rattus norvegicus", "assay": "Antihepatotoxic effect against CCl4-induced liver damage in rat assessed as appearance of visible central vein at 10 mg/kg, po by microscopic examination-based histopathological analysis", "assay_type": "functional, organism-based", "parameters": "dose 10 mg/kg", "summary_of_the_method": "as §1"}, "[14]": {"tested_on": "Rattus norvegicus", "assay": "Antihepatotoxic effect against CCl4-induced liver damage in rat assessed as absence of necrosis at 10 mg/kg, po by microscopic examination-based histopathological analysis", "assay_type": "functional, organism-based", "parameters": "dose 10 mg/kg", "summary_of_the_method": "as §1"}, "[15]": {"tested_on": "Rattus norvegicus", "assay": "Antihepatotoxic effect against CCl4-induced liver damage in rat assessed as appearance of moderate sinusoidal dilution at 10 mg/kg, po by microscopic examination-based histopathological analysis", "assay_type": "functional, organism-based", "parameters": "dose 10 mg/kg", "summary_of_the_method": "as §1"}}, "note": "Calls of active or inactive are those of the source. No cut-off for these calls is given here.", "data": [{"molecule": "Cc1cccc(C2=NNC(c3ccc4c(c3)OCCO4)C2)c1", "note": "(stereo not drawn)", "values": [{"measurement": "Activity", "setting": "[1]", "value": 64.85, "unit": "IU/L"}, {"measurement": "Activity", "setting": "[2]", "value": 64.13, "unit": "IU/L"}, {"measurement": "Activity", "setting": "[3]", "value": "Active"}, {"measurement": "Activity", "setting": "[4]", "value": 3.98, "unit": "g/dL"}, {"measurement": "Activity", "setting": "[5]", "value": "Active"}, {"measurement": "Activity", "setting": "[6]", "value": 55.74, "unit": "KA"}]}, {"molecule": "COc1ccc(C2=NNC(c3ccc4c(c3)OCCO4)C2)cc1OC", "note": "(stereo not drawn)", "values": [{"measurement": "Activity", "setting": "[1]", "value": 58.85, "unit": "IU/L"}, {"measurement": "Activity", "setting": "[7]", "value": "Active"}, {"measurement": "Activity", "setting": "[2]", "value": 64.95, "unit": "IU/L"}, {"measurement": "Activity", "setting": "[4]", "value": 3.82, "unit": "g/dL"}, {"measurement": "Activity", "setting": "[8]", "value": "Active"}, {"measurement": "Activity", "setting": "[6]", "value": 49.48, "unit": "KA"}]}, {"molecule": "Clc1ccc(C2=NNC(c3ccc4c(c3)OCCO4)C2)cc1", "note": "(stereo not drawn)", "values": [{"measurement": "Activity", "setting": "[1]", "value": 63.42, "unit": "IU/L"}, {"measurement": "Activity", "setting": "[2]", "value": 65.81, "unit": "IU/L"}, {"measurement": "Activity", "setting": "[9]", "value": "Active"}, {"measurement": "Activity", "setting": "[10]", "value": "Active"}, {"measurement": "Activity", "setting": "[4]", "value": 3.91, "unit": "g/dL"}, {"measurement": "Activity", "setting": "[6]", "value": 46.06, "unit": "KA"}]}, {"molecule": "SILYMARIN", "values": [{"measurement": "Activity", "setting": "[11]", "value": "Active"}, {"measurement": "Activity", "setting": "[12]", "value": "Active"}, {"measurement": "Activity", "setting": "[1]", "value": 56.2, "unit": "IU/L"}, {"measurement": "Activity", "setting": "[2]", "value": 61.3, "unit": "IU/L"}, {"measurement": "Activity", "setting": "[13]", "value": "Active"}, {"measurement": "Activity", "setting": "[14]", "value": "Active"}, {"measurement": "Activity", "setting": "[4]", "value": 4.2, "unit": "g/dL"}, {"measurement": "Activity", "setting": "[6]", "value": 48.6, "unit": "KA"}]}, {"molecule": "c1ccc(C2=NNC(c3ccc4c(c3)OCCO4)C2)cc1", "note": "(stereo not drawn)", "values": [{"measurement": "Activity", "setting": "[1]", "value": 62.85, "unit": "IU/L"}, {"measurement": "Activity", "setting": "[2]", "value": 65, "unit": "IU/L"}, {"measurement": "Activity", "setting": "[9]", "value": "Active"}, {"measurement": "Activity", "setting": "[10]", "value": "Active"}, {"measurement": "Activity", "setting": "[4]", "value": 4.04, "unit": "g/dL"}, {"measurement": "Activity", "setting": "[6]", "value": 53.14, "unit": "KA"}]}, {"molecule": "Oc1ccc(C2=NNC(c3ccc4c(c3)OCCO4)C2)c(O)c1", "note": "(stereo not drawn)", "values": [{"measurement": "Activity", "setting": "[1]", "value": 58.57, "unit": "IU/L"}, {"measurement": "Activity", "setting": "[2]", "value": 62.09, "unit": "IU/L"}, {"measurement": "Activity", "setting": "[15]", "value": "Active"}, {"measurement": "Activity", "setting": "[4]", "value": 3.82, "unit": "g/dL"}, {"measurement": "Activity", "setting": "[8]", "value": "Active"}, {"measurement": "Activity", "setting": "[6]", "value": 58.22, "unit": "KA"}]}]}
